Laboratory results reported in ChEMBL document CHEMBL4732095, “Novel naphthylamide derivatives as dual-target antifungal inhibitors: Design, synthesis and biological evaluation” (Eur J Med Chem, 2021).
Calls of active or inactive are those of the source. The calls are words filed in the database; no cut-off is given here.

Legend:
Candida albicans [1] = assay: Antifungal activity against Candida albicans ATCC 10231 assessed as inhibition of microbial growth by NCCLS protocol based method; assay type: functional
Procedure, shortened: (§1)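 Broth MIC50 determined following NCCLS guidelines in Sabouraud medium, with fungal suspension in 24-well format. Compound tested at 0.0625, 0.125, 0.5, 1, 2, 4, 8 and 16 μg/mL. Plates cultured statically at 35 °C. MIC50 is the lowest concentration giving 50% growth inhibition. Naftifine and fluconazole served as positive controls.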

Aspergillus fumigatus = assay: Antifungal activity against Aspergillus fumigatus KM8001 assessed as inhibition of microbial growth by NCCLS protocol based method; assay type: functional; procedure, shortened: as §1
Nakaseomyces glabratus = assay: Antifungal activity against Candida glabrata ATCC 0001 assessed as inhibition of microbial growth by NCCLS protocol based method; assay type: functional; procedure, shortened: as §1
Pichia kudriavzevii = assay: Antifungal activity against Candida krusei ATCC 6258 assessed as inhibition of microbial growth by NCCLS protocol based method; assay type: functional; procedure, shortened: as §1
Candida tropicalis = assay: Antifungal activity against Candida tropicalis ATCC 1369 assessed as inhibition of microbial growth by NCCLS protocol based method; assay type: functional; procedure, shortened: as §1
[2] = target: T1, Lanosterol 14-alpha demethylase (Candida albicans (strain SC5314 / ATCC MYA-2876) (Yeast), UniProt P10613); assay: Inhibition of CYP51 in Candida albicans ATCC SC5314 assessed as lanosterol level at 0.5 ug/ml incubated for 48 hrs by LC/MS analysis; set-up: scale not given: the % may be the effect or the level left; conditions: candida albicans sc5314, 48 h, at 0.5 µg/mL
T1 sequence (P10613 whole entry): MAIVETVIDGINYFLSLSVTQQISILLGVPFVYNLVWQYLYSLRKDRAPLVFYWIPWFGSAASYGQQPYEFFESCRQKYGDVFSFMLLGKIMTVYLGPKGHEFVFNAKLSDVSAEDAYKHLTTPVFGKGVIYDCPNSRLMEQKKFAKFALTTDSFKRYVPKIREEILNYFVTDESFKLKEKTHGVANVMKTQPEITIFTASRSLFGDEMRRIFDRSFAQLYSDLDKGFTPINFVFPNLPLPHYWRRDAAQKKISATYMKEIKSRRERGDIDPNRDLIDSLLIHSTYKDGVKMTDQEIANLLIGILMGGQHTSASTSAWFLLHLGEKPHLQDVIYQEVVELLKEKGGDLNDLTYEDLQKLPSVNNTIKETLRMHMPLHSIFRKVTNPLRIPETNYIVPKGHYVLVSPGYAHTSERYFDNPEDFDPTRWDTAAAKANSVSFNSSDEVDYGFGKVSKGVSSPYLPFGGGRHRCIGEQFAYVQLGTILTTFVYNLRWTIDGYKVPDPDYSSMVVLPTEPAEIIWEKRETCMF
Procedure, shortened: (§2)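 C. albicans SC5314 cells exposed to compound (0.125, 0.5 or 4 μg/mL) for 48 h alongside untreated and naftifine/fluconazole-treated groups; sterol fraction analysed by LC-MS; each component expressed as percent of total sterols from peak area ratios.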

Candida albicans [3] = assay: Antifungal activity against Candida albicans ATCC SC5314 assessed as decrease in fungal cell density at 10 nM/mL by polarizing microscopy; assay type: functional, organism-based; conditions: dose 10.0 nmol/ml
Procedure, shortened: (§3)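 C. albicans ATCC SC5314 observed by polarizing microscopy over treatment time. Untreated, fluconazole- and naftifine-treated control groups were included. Cell density, dividing cells and cell fracture were assessed, with cell counts taken per field.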

[4] = target: T1, Lanosterol 14-alpha demethylase; assay: Inhibition of CYP51 in Candida albicans ATCC SC5314 assessed as lanosterol level at 4 ug/ml incubated for 48 hrs by LC/MS analysis; set-up: scale not given: the % may be the effect or the level left; conditions: candida albicans sc5314, 48 h, at 4 µg/mL; procedure, shortened: as §2
Candida albicans [5] = assay: Antifungal activity against fluconazole-resistant Candida albicans 17# assessed as inhibition of microbial growth by NCCLS protocol based method; assay type: functional
Candida albicans [6] = assay: Antifungal activity against Candida albicans ATCC SC5314 assessed as reduction in cell division at 10 nM/mL by polarizing microscopy; assay type: functional, organism-based; conditions: dose 10.0 nmol/ml; procedure, shortened: as §3
[7] = target: T1, Lanosterol 14-alpha demethylase; assay: Inhibition of CYP51 in Candida albicans ATCC SC5314 assessed as ergosterol level at 0.125 ug/ml incubated for 48 hrs by LC/MS analysis (reference value: 95.1 %); set-up: scale not given: the % may be the effect or the level left; conditions: candida albicans sc5314, 48 h, at 0.125 µg/mL
Procedure, shortened: (§4)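 C. albicans ATCC SC5314 cells exposed to drug at 0.125, 0.5 or 4 μg/mL for 48 h, alongside an untreated control. Sterols were extracted and analysed by LC-MS. Ergosterol, squalene, lanosterol, eburicol and unknown sterols are each given as % of total sterols, calculated from the peak area ratio of each component.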

[8] = target: T1, Lanosterol 14-alpha demethylase; assay: Inhibition of CYP51 in Candida albicans ATCC SC5314 assessed as lanosterol level at 0.125 ug/ml incubated for 48 hrs by LC/MS analysis; set-up: scale not given: the % may be the effect or the level left; conditions: candida albicans sc5314, 48 h, at 0.125 µg/mL; procedure, shortened: as §4
[9] = target: T1, Lanosterol 14-alpha demethylase; assay: Inhibition of CYP51 in Candida albicans ATCC SC5314 assessed as eburicol level at 4 ug/ml incubated for 48 hrs by LC/MS analysis (reference value: 1.4 %); set-up: scale not given: the % may be the effect or the level left; conditions: candida albicans sc5314, 48 h, at 4 µg/mL; procedure, shortened: as §2
[10] = target: T1, Lanosterol 14-alpha demethylase; assay: Inhibition of CYP51 in Candida albicans ATCC SC5314 assessed as unknown sterol level at 4 ug/ml incubated for 48 hrs by LC/MS analysis; set-up: scale not given: the % may be the effect or the level left; conditions: candida albicans sc5314, 48 h, at 4 µg/mL; procedure, shortened: as §2
Candida albicans [11] = assay: Antifungal activity against Candida albicans ATCC SC5314 assessed as induction of cell fracture at 10 nM/mL by polarizing microscopy; assay type: functional, organism-based; conditions: dose 10.0 nmol/ml; procedure, shortened: as §3
[12] = target: T1, Lanosterol 14-alpha demethylase; assay: Inhibition of CYP51 in Candida albicans ATCC SC5314 assessed as squalene level at 4 ug/ml incubated for 48 hrs by LC/MS analysis; set-up: scale not given: the % may be the effect or the level left; conditions: candida albicans sc5314, 48 h, at 4 µg/mL; procedure, shortened: as §2
[13] = target: T1, Lanosterol 14-alpha demethylase; assay: Inhibition of CYP51 in Candida albicans ATCC SC5314 assessed as unknown sterol level at 0.125 ug/ml incubated for 48 hrs by LC/MS analysis; set-up: scale not given: the % may be the effect or the level left; conditions: candida albicans sc5314, 48 h, at 0.125 µg/mL; procedure, shortened: as §4
[14] = target: T1, Lanosterol 14-alpha demethylase; assay: Inhibition of Candida albicans ATCC SC5314 CYP51 incubated for 30 mins by HPLC method
Candida albicans [15] = assay: Antifungal activity against fluconazole-resistant Candida albicans 901 assessed as inhibition of microbial growth by NCCLS protocol based method; assay type: functional
[16] = target: T1, Lanosterol 14-alpha demethylase; assay: Inhibition of CYP51 in Candida albicans ATCC SC5314 assessed as ergosterol level at 4 ug/ml incubated for 48 hrs by LC/MS analysis (reference value: 95.1 %); set-up: scale not given: the % may be the effect or the level left; conditions: candida albicans sc5314, 48 h, at 4 µg/mL; procedure, shortened: as §2
[17] = target: T1, Lanosterol 14-alpha demethylase; assay: Inhibition of CYP51 in Candida albicans ATCC SC5314 assessed as ergosterol level at 0.5 ug/ml incubated for 48 hrs by LC/MS analysis (reference value: 95.1 %); set-up: scale not given: the % may be the effect or the level left; conditions: candida albicans sc5314, 48 h, at 0.5 µg/mL; procedure, shortened: as §2
Candida albicans [18] = assay: Antifungal activity against fluconazole-resistant Candida albicans CaR assessed as inhibition of microbial growth by NCCLS protocol based method; assay type: functional
Candida albicans [19] = assay: Antifungal activity against fluconazole-resistant Candida albicans 904 assessed as inhibition of microbial growth by NCCLS protocol based method; assay type: functional
Candida albicans [20] = assay: Antifungal activity against fluconazole-resistant Candida albicans 632 assessed as inhibition of microbial growth by NCCLS protocol based method; assay type: functional
[21] = target: T1, Lanosterol 14-alpha demethylase; assay: Inhibition of CYP51 in Candida albicans ATCC SC5314 assessed as eburicol level at 0.5 ug/ml incubated for 48 hrs by LC/MS analysis (reference value: 1.4 %); set-up: scale not given: the % may be the effect or the level left; conditions: candida albicans sc5314, 48 h, at 0.5 µg/mL; procedure, shortened: as §2
[22] = target: T1, Lanosterol 14-alpha demethylase; assay: Inhibition of CYP51 in Candida albicans ATCC SC5314 assessed as unknown sterol level at 0.5 ug/ml incubated for 48 hrs by LC/MS analysis; set-up: scale not given: the % may be the effect or the level left; conditions: candida albicans sc5314, 48 h, at 0.5 µg/mL; procedure, shortened: as §2
[23] = target: T1, Lanosterol 14-alpha demethylase; assay: Inhibition of CYP51 in Candida albicans ATCC SC5314 assessed as eburicol level at 0.125 ug/ml incubated for 48 hrs by LC/MS analysis (reference value: 1.4 %); set-up: scale not given: the % may be the effect or the level left; conditions: candida albicans sc5314, 48 h, at 0.125 µg/mL; procedure, shortened: as §4

## CN(CC(=O)Nc1ccncc1)C(=O)c1ccc2ccccc2c1
Candida albicans [1]
  MIC50: 0.25 µg/mL
Aspergillus fumigatus
  MIC50: 8 µg/mL
Nakaseomyces glabratus
  MIC50: 0.5 µg/mL
Pichia kudriavzevii
  MIC50: 1 µg/mL
Candida tropicalis
  MIC50: 0.25 µg/mL

## CN(CC(=O)NC(Cn1ccnc1)C(=O)c1ccccc1)C(=O)c1cccc2ccccc12 (configuration not stated)
Candida albicans [1]
  MIC50: 0.5 µg/mL
Aspergillus fumigatus
  MIC50: 8 µg/mL
Nakaseomyces glabratus
  MIC50: 0.25 µg/mL
Pichia kudriavzevii
  MIC50: 0.5 µg/mL
Candida tropicalis
  MIC50: 0.25 µg/mL

## Cc1ccc(NC(=O)C(Cn2ccnc2)NC(=O)c2ccc3ccccc3c2)cc1 (configuration not stated)
Candida albicans [1]
  MIC50: 0.125 µg/mL
Aspergillus fumigatus
  MIC50: 8 µg/mL
Nakaseomyces glabratus
  MIC50: 0.25 µg/mL
Pichia kudriavzevii
  MIC50: 0.25 µg/mL
Candida tropicalis
  MIC50: 0.25 µg/mL

## CC(C)C(NC(=O)c1ccc2ccccc2c1)C(=O)NC(Cn1ccnc1)C(=O)c1ccccc1 (configuration not stated)
Candida albicans [1]
  MIC50: 0.5 µg/mL
Aspergillus fumigatus
  MIC50: > 16 µg/mL
Nakaseomyces glabratus
  MIC50: 1 µg/mL
Pichia kudriavzevii
  MIC50: 1 µg/mL
Candida tropicalis
  MIC50: 0.5 µg/mL

## CN(CC(=O)NCc1cccnc1)C(=O)c1cccc2ccccc12
Candida albicans [1]
  MIC50: 0.5 µg/mL
Aspergillus fumigatus
  MIC50: > 16 µg/mL
Nakaseomyces glabratus
  MIC50: 2 µg/mL
Pichia kudriavzevii
  MIC50: 0.5 µg/mL
Candida tropicalis
  MIC50: 0.25 µg/mL

## OC(Cn1cncn1)(Cn1cncn1)c1ccc(F)cc1F [FLUCONAZOLE]
[2]
  Activity: 8.9%
Candida albicans [3]
  Activity: Active
[4]
  Activity: 16.3%
Candida albicans [1]
  MIC50: 0.25 µg/mL
Aspergillus fumigatus
  MIC50: > 16 µg/mL
Candida albicans [5]
  MIC50: 8 µg/mL
Nakaseomyces glabratus
  MIC50: 0.25 µg/mL
Candida albicans [6]
  Activity: Active
[7]
  Activity: 78.5%
[8]
  Activity: 5.1%
[9]
  Activity: 64.5%
[10]
  Activity: 5.2%
Pichia kudriavzevii
  MIC50: 1 µg/mL
Candida albicans [11]
  Activity: Active
[12]
  Activity: 1.3%
[13]
  Activity: 3.6%
[14]
  IC50: 116 nM
Candida albicans [15]
  MIC50: > 16 µg/mL
Candida tropicalis
  MIC50: 0.25 µg/mL
[16]
  Activity: 12.7%
[17]
  Activity: 43.9%
Candida albicans [18]
  MIC50: > 16 µg/mL
Candida albicans [19]
  MIC50: 8 µg/mL
Candida albicans [20]
  MIC50: 8 µg/mL
[21]
  Activity: 42.5%
[22]
  Activity: 4.7%
[23]
  Activity: 12.8%
